HCT116 bCat-KO: primary screen for growth suppressors in beta-catenin knockout HCT116 cells (colon tumor, human); HCT116 beta-catenin knockout viability, CellTiter-Glo, 60 h; hits give low values; viability, % at 10 µM; 1.5% of 140,000 active;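 active = viability at or under a set limit, the compound median less 4 SD, cut at about 6% in these data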;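 also: 0% = Hyamine 1622 control at 20 µM and 100% = untreated cell control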
PMI act satM6P: human PMI activators, high substrate, primary screen, biochemical, fluorescence intensity, near-saturating mannose 6-phosphate | activation factor at 20 µM | AID 1216, 2008 | Mannose-6-phosphate isomerase (Homo sapiens), P34949 | coupled PMI enzyme assay, resazurin fluorescence, 20 min; hits give high values; 1 = untreated enzyme, 0 = substrate-free blank | 0.34% of 190,000 active;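 active = activation factor of 2 or more at 20 µM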
Target sequence (P34949 whole entry, looked up): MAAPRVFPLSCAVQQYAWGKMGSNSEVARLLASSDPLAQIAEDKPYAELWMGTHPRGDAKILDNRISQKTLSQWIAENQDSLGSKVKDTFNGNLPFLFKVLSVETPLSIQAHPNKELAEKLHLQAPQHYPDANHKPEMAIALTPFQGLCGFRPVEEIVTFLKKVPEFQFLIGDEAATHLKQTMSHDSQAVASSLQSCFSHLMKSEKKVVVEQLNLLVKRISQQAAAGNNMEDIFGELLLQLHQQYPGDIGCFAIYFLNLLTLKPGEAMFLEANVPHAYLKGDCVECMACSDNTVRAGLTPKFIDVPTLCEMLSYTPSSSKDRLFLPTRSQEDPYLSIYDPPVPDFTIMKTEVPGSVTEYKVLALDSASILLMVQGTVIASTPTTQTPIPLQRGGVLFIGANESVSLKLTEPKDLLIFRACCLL
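Test system: human phosphomannose isomerase with PGI, G6PDH, diaphorase coupling enzymes; amount: 15 ng/mL PMI; incubation: enzyme reaction with compound 20 min at room temperature; technique: resorufin fluorescence (Ex 544/Em 590 nm) from resazurin via diaphorase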
PTEN del growth: growth suppression of PTEN-null HCT116, primary screen, cell-based, CellTiter-Glo. HCT116 PTEN-null viability, 60 h; hits give low values. viability, % at 10 µM. 1.2% of 140,000 active. AID 827, 2007;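 active = viability at or below a set limit, 4 SD under the median of all tested compounds, cut at about 3.7% in these data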;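 also: PTEN knockout HCT116 line with beta catenin targeted HCT116 as companion control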
Lmaj promast: Leishmania major promastigote growth inhibition, primary screen | Leishmania major promastigotes, resazurin fluorescence viability | inhibition, % at 10 µM | 9% of 200,000 active; in the data active = inhibition above about 50%;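 also: promastigotes grown with compound for 44 hours at 28 °C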
PMI activator: activators of human PMI, primary screen, biochemical, fluorescence intensity, near-Km mannose 6-phosphate; Mannose-6-phosphate isomerase (Homo sapiens), P34949; purified human PMI, coupled resazurin fluorescence, 20 min; hits give high values; 1 = vehicle control, 0 substrate-free wells; activation factor at 20 µM; 0.005% of 190,000 active; AID 1214, 2008;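 active = activation factor of 2 or more at 20 µM, relative to plate controls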
* marks the source's active call; other numbers are inactive results; x = not tested or not shown. A selection: hits, their analogues and other compounds. The true share with any hit is near 9.6%.

SMILES	HCT116 bCat-KO	PMI act satM6P	PTEN del growth	Lmaj promast	PMI activator
Cc1ccc(N/N=C/c2ccc(N3CCOCC3)cc2)cc1C	90	2*	103	33	1.2
COC1CCCN(Cc2cn(C)nc2-c2ccc(Oc3ccccc3)cc2)C1 (stereo unspecified)	x	0.9	x	73*	0.9
COc1cccc(/C=N/NC(=O)c2nc(-c3ccccc3)cc(-c3ccccc3)n2)c1O	7	1.1	8	100*	1.1
CC(CNc1ccccc1O)C(=O)O (stereo unspecified)	70	0.4	68	-2	0.7
O=C(CCc1nnc(-c2ccc3c(c2)OCO3)o1)N1CCC(c2ccc(F)cc2)C1 (stereo unspecified)	x	1.1	x	-7	1
CCOc1cc(S(=O)(=O)NCc2ccccn2)c(C)cc1C	95	1	87	-14	1
Cc1ccn2c(Nc3ccc4c(c3)OCO4)c(-c3ccccn3)nc2c1	14	0.9	14	100*	0.9
COC(=O)c1ccc(COc2ccc(/C=N/O)cc2)o1	x	0.9	x	8	1
Cc1cccc(C)c1NC(=O)COC(=O)c1ccc2[nH]c3c(c2c1)CCCC3	x	1	x	6	0.9
CC(=O)NC1C(=O)N=C(SCC(=O)Nc2c(C)cccc2C)NC1=O (stereo unspecified)	x	1	x	-16	1.1
CC1=C(C(=O)Nc2ccccc2)C(c2ccc3c(c2)OCO3)C2=C(CCCC2=O)N1 (stereo unspecified)	96	0.9	104	0	0.9
CC1(C)CC2CC(C)(CN2S(=O)(=O)c2ccc(C(=O)Nc3ccc(Cl)c(S(=O)(=O)N4CCOCC4)c3)cc2)C1 (stereo unspecified)	12	0.9	23	97*	0.9
Cc1cnccc1CN(C)Cc1cn(C)nc1-c1ccc(Oc2ccccc2)cc1	x	0.9	x	89*	0.9
O=c1c2ccccc2nc(SCCN2CCCCC2)n1CCc1ccccc1	x	x	x	86*	x
O=C(/C=C/c1ccccc1)CC(=O)c1ccccc1O	x	1.1	x	22	0.9
CCCN1C(=O)/C(=C/c2nc3ccccc3c(=O)[nH]2)c2ccccc21	66	1	64	100*	1
Cc1ccc(C(NC(=O)/C=C\c2ccc3c(c2)OCO3)C(=O)Nc2ccc3c(c2)OCO3)cc1 (stereo unspecified)	98	1	95	100*	1
COc1ccc(CCNC(=O)CSc2nn(-c3ccccc3)c(=S)s2)cc1OC	93	1	87	14	0.9
CC1CC(C)CN(CCCOc2ccccc2[N+](=O)[O-])C1 (stereo unspecified)	80	1.2	88	81*	1.1
O=C(CCN1CCC(c2ccccc2)C1)c1ccccc1 (stereo unspecified)	87	0.9	96	48	0.9
Cc1noc(C)c1S(=O)(=O)N1CCC(C(=O)N2CCN(c3ccc(Cl)cc3)CC2)CC1	70	0.9	68	68*	0.9
Cc1ccc(O)c(/C=N/NC(=O)c2[nH]ncc2Br)c1	10	1.3	14	98*	1.1
O=C(Nc1ccc(Cl)cc1)N1CCSCC1	92	1	98	1	1
CCC(=O)c1ccc(N2CCN(C(=O)c3ccccc3)CC2)c(F)c1	x	0.9	x	-7	1
Cc1ccccc1CN(C)CCc1ccccn1	x	1	x	-3	1
SMILES	HCT116 bCat-KO	PMI act satM6P	PTEN del growth	Lmaj promast	PMI activator
Cc1ccc(-c2ccc(/C=N\NC(=O)c3cc4c(ccc5ccccc54)o3)o2)cc1[N+](=O)[O-]	1.2*	1.1	0.6*	0	1
Cc1cc(N2CCC(C)CC2)nc(NCc2ccccc2)n1	2.8*	1	4	86*	0.9
COc1cccc(OCCCCCCN2CCOCC2)c1	78	1	97	100*	0.9
Cc1ccc(C(=O)CSc2nnc(CNc3ccc(C)cc3C)n2Cc2ccco2)cc1	69	1.1	59	60*	0.9
CCOC(=O)Cn1c(S(=O)(=O)Cc2cccc(F)c2)nc(-c2ccccc2)c1-c1ccccc1	68	0.9	72	90*	0.8
CN(C)CCNC(=O)C(=O)c1c(-c2ccccc2)cc2ccccn12	x	1.1	x	-4	1.1
COc1ccc(C(=O)NNC(=S)NC(=O)c2cccnc2)cc1	x	1	x	12	0.9
O=C(CN1CCCc2ccccc21)NCCc1ccc(F)cc1	x	1.1	x	17	1.2
S=C1NC[C@H](c2ccccc2)N1CC1CCCCC1	x	1	x	8	0.9
COc1ccc(OC)c(NC(=O)CCN2CCN(c3ccccc3F)CC2)c1	98	1	87	0	1.1
CCc1ccc2c(CN3CCc4cc(OC)c(OC)cc4C3)cc(=O)oc2c1	70	2.2*	77	5	1.5
COC(=O)C1CCN(C(=O)c2sc3nc(-c4ccc(F)cc4)cn3c2C)CC1	90	0.8	94	16	0.8
CC1(C)C2CCC(C2)C1(C)NC(=O)CN1CCN(Cc2ccccc2)CC1 (stereo unspecified)	x	1	x	81*	1
Oc1ccc2ccccc2c1/C=N/Nc1nnc(-c2ncc[nH]2)c2ccccc12	4.9*	1.1	2.1*	100*	1
Cc1nn(-c2ccc(Cl)cc2)c(=O)c2ccccc12	x	1	x	-3	1
CCOC(=O)c1cnc(-n2nc(C)cc2C)nc1Nc1ccc(C)cc1	58	0.9	71	5	0.9
Cc1nc2ccccn2c1C(=O)/C=C/c1cccc([N+](=O)[O-])c1	x	1	x	98*	1
CS(=O)(=O)N1CCCC(C(=O)NCCN2CCC(Cc3ccccc3)CC2)C1 (stereo unspecified)	81	0.9	92	89*	0.9
NC(=O)[C@@H]1CCNc2c(I)cc([N+](=O)[O-])cc2C(=O)N[C@@H](CCC(=O)O)C(=O)N[C@@H](CO)C(=O)N1	102	1.4	93	-1	1.3
COc1cc([C@H]2c3[nH]c4ccccc4c3C[C@H]3C(=O)N4[C@@H](c5cc(OC)c(OC)c(OC)c5)c5[nH]c6ccccc6c5C[C@H]4C(=O)N23)cc(OC)c1OC	3.0*	1.1	1.8*	-4	1.1
O=c1[nH]c2ccsc2c(=O)n1-c1ccc(F)c(Cl)c1	93	1	94	-3	1
CN(C)CCCN1C(=O)C(=O)/C(=C(/O)c2ccc3c(c2)OCO3)C1c1ccccn1 (stereo unspecified)	x	x	x	-7	x
O=C(CCC(=O)N/N=C/c1ccccc1O)NCc1ccccc1	80	1.1	83	-3	1.1
CCOC(=O)c1cc(-c2cccc([N+](=O)[O-])c2)on1	x	0.9	x	-4	0.9
O=c1oc2c(CN3CCOCC3)c(O)ccc2c2c1CCC2	92	0.9	90	9	0.9
